≈ marks a conversion by molar mass, not a printed value.

Data set [1] is described as follows: Cytotoxicity against human CaSki cells after 48 hrs by SRB assay. The format is functional, cell-based. Conditions: Ca-Ski. In outline: (§1)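 Cell lines (HeLa, CaSki, SK-OV-3, MDCK) were obtained from ATCC. The colorimetric end point used the protein-binding dye sulforhodamine B.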
In data set [2] the test system is SK-OV-3. The data set can be described thus: Cytotoxicity against human SKOV3 cells after 48 hrs by SRB assay. Format: functional, cell-based. Particulars: SK-OV-3, 48 h. The method, boiled down:
as §1
(The SRB assay estimates cell density from bound dye.)

For data set [3], the system named is HeLa. The data set can be described thus: Cytotoxicity against human HeLa cells after 48 hrs by SRB assay. Format: functional, cell-based. The method, boiled down: as §1
A short description of data set [4]: Antioxidant activity assessed as ABTS radical scavenging activity after 10 mins by UV-Visible spectrophotometric analysis. Format: physicochemical. The method, boiled down: (§2)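 Radical scavenging by DPPH (Brand–Williams method) and by ABTS radical-cation decolorization via single electron transfer. Ascorbic acid served as the reference. IC50 is the concentration that inhibits 50% of the radicals. Results are the average of triplicate analyses.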

The nature of data set [5]: Antioxidant activity assessed as DPPH radical scavenging activity after 25 mins by UV-Visible spectrophotometric analysis. Format: physicochemical. The method, boiled down: as §2
Data set [6] has as its system MDCK. The data set can be described thus: Cytotoxicity against MDCK cells after 48 hrs by SRB assay. Conditions: Canis lupus familiaris. The format is cell-based. The method, boiled down:
as §1

The test system of data set [7] is HeLa. The data set can be described thus: Cytotoxicity against human HeLa cells. The format is functional, cell-based.

As for `O=c1cc(-c2ccccc2)oc2cc(OCCCCNc3nc4ccccc4s3)cc(O)c12`, the IC50 in data set [1] came to 14.6 µg/mL (≈ 31.9 µM); in data set [2], 48.5 µg/mL (≈ 106 µM); in data set [3], 4.75 µg/mL (≈ 10.4 µM); in data set [4], 8.567 µg/mL (≈ 18.7 µM); in data set [5] it was 26.45 µg/mL (≈ 57.7 µM). The same compound had a CC50 in data set [6] of 348 µg/mL (≈ 758 µM).
For the compound `Cc1ccc2nc(NCCCCOc3cc(O)c4c(=O)cc(-c5ccccc5)oc4c3)sc2c1`, the half-maximal inhibitory concentration (IC50) in data set [1] is 15.5 µg/mL (≈ 32.9 µM); in data set [2], 48.4 µg/mL (≈ 102 µM); in data set [3], 6.56 µg/mL (≈ 13.9 µM); in data set [4], 8.785 µg/mL (≈ 18.6 µM); in data set [5] it was 28.13 µg/mL (≈ 59.5 µM). This compound gave a CC50 in data set [6] of 294 µg/mL (≈ 621 µM).
With `COc1ccc2nc(NCCCCOc3cc(O)c4c(=O)cc(-c5ccccc5)oc4c3)sc2c1`, the half-maximal inhibitory concentration (IC50) worked out at 16.1 µg/mL (≈ 33 µM) in data set [1]; 38.1 µg/mL (≈ 78.1 µM) in data set [2]; 6.15 µg/mL (≈ 12.6 µM) in data set [3]; 7.356 µg/mL (≈ 15.1 µM) in data set [4]; 23.87 µg/mL (≈ 48.9 µM) in data set [5]. The compound further came in with a CC50 in data set [6] of 285 µg/mL (≈ 583 µM).
Regarding `CCOc1ccc2nc(NCCCCOc3cc(O)c4c(=O)cc(-c5ccccc5)oc4c3)sc2c1`, the IC50 in data set [1] is 15.1 µg/mL (≈ 29.9 µM); in data set [2] it was 35.3 µg/mL (≈ 70.3 µM); in data set [3] it was 5.25 µg/mL (≈ 10.4 µM); in data set [4], 8.853 µg/mL (≈ 17.6 µM); in data set [5], 24.41 µg/mL (≈ 48.6 µM). The compound also registered a CC50 in data set [6] of 306 µg/mL (≈ 610 µM).
Take `O=c1cc(-c2ccccc2)oc2cc(OCCCCNc3nc4ccc([N+](=O)[O-])cc4s3)cc(O)c12`: the IC50 was determined as 13.2 µg/mL (≈ 26.3 µM) in data set [1]; 41.4 µg/mL (≈ 82.3 µM) in data set [2]; 6.44 µg/mL (≈ 12.8 µM) in data set [3]; 8.135 µg/mL (≈ 16.2 µM) in data set [4]; 30.25 µg/mL (≈ 60.1 µM) in data set [5]. This compound also returned a CC50 in data set [6] of 310 µg/mL (≈ 615 µM).
Turning to `N#Cc1ccc2nc(NCCCCOc3cc(O)c4c(=O)cc(-c5ccccc5)oc4c3)sc2c1`, the IC50 in data set [1] was 18.8 µg/mL (≈ 39 µM); in data set [2], 43.7 µg/mL (≈ 90.4 µM); in data set [3], 8.53 µg/mL (≈ 17.6 µM); in data set [4], 6.543 µg/mL (≈ 13.5 µM); in data set [5] it was 15.56 µg/mL (≈ 32.2 µM). In data set [6], this compound had a 50% cytotoxic concentration (CC50) of 312 µg/mL (≈ 646 µM).
As to `O=c1cc(-c2ccccc2)oc2cc(OCCCCNc3nc4ccc(Cl)cc4s3)cc(O)c12`, the IC50 in data set [1] amounted to 12.4 µg/mL (≈ 25.2 µM); in data set [2] it was 39.2 µg/mL (≈ 79.6 µM); in data set [3], 5.95 µg/mL (≈ 12.1 µM); in data set [4], 4.156 µg/mL (≈ 8.43 µM); in data set [5] it was 13.16 µg/mL (≈ 26.7 µM). The same compound yielded a CC50 in data set [6] of 338 µg/mL (≈ 685 µM).
`O=c1cc(-c2ccccc2)oc2cc(OCCCCNc3nc4ccc(Br)cc4s3)cc(O)c12`: the IC50 stood at 12.4 µg/mL (≈ 23.1 µM) in data set [1]; 35.1 µg/mL (≈ 65.3 µM) in data set [2]; 6.56 µg/mL (≈ 12.2 µM) in data set [3]; 6.565 µg/mL (≈ 12.2 µM) in data set [4]; 16.09 µg/mL (≈ 29.9 µM) in data set [5]. The compound also gave a CC50 in data set [6] of 289 µg/mL (≈ 538 µM).
Consider `O=c1cc(-c2ccccc2)oc2cc(OCCCCNc3nc4ccc(I)cc4s3)cc(O)c12`, for which the IC50 in data set [1] was 13.2 µg/mL (≈ 22.5 µM); in data set [2], 56.4 µg/mL (≈ 96.6 µM); in data set [3], 8.12 µg/mL (≈ 13.9 µM); in data set [4], 9.836 µg/mL (≈ 16.8 µM); in data set [5], 25.44 µg/mL (≈ 43.5 µM). In data set [6], this compound registered a CC50 of 298 µg/mL (≈ 510 µM).
Regarding `O=c1cc(-c2ccccc2)oc2cc(OCCCCNc3nc4ccc(F)cc4s3)cc(O)c12`, the IC50 was determined as 13.4 µg/mL (≈ 28 µM) in data set [1]; 33.7 µg/mL (≈ 70.8 µM) in data set [2]; 5.03 µg/mL (≈ 10.6 µM) in data set [3]; 5.246 µg/mL (≈ 11 µM) in data set [4]; 14.74 µg/mL (≈ 30.9 µM) in data set [5]. In addition, in data set [6], the CC50 amounted to 324 µg/mL (≈ 680 µM).
On to `O=c1cc(-c2ccccc2)oc2cc(OCCCCNc3nc4c(F)cc(F)cc4s3)cc(O)c12`, for which the IC50 came to 10.8 µg/mL (≈ 21.9 µM) in data set [1]; 36.8 µg/mL (≈ 74.5 µM) in data set [2]; 5.56 µg/mL (≈ 11.2 µM) in data set [3]; 5.764 µg/mL (≈ 11.7 µM) in data set [4]; 15.12 µg/mL (≈ 30.6 µM) in data set [5]. The same compound gave a half-maximal cytotoxic concentration (CC50) in data set [6] of 307 µg/mL (≈ 621 µM).
Turning to `O=c1cc(-c2ccccc2)oc2cc(OCCCCNc3nc4ccc(C(F)(F)F)cc4s3)cc(O)c12`, the IC50 in data set [1] was found to be 11.2 µg/mL (≈ 21.3 µM); in data set [2], 37.2 µg/mL (≈ 70.6 µM); in data set [3], 7.84 µg/mL (≈ 14.9 µM); in data set [4] it was 4.953 µg/mL (≈ 9.41 µM); in data set [5], 16.27 µg/mL (≈ 30.9 µM). The CC50 in data set [6] is 278 µg/mL (≈ 529 µM).
In the case of `CC(=O)Nc1ccc2nc(NCCCCOc3cc(O)c4c(=O)cc(-c5ccccc5)oc4c3)sc2c1`, the IC50 is 11.4 µg/mL (≈ 22 µM) in data set [1]; 51.3 µg/mL (≈ 99.4 µM) in data set [2]; 6.91 µg/mL (≈ 13.4 µM) in data set [3]; 8.355 µg/mL (≈ 16.2 µM) in data set [4]; 29.16 µg/mL (≈ 56.6 µM) in data set [5]. Also, half-maximal cytotoxicity in data set [6] (CC50) was put at 291 µg/mL (≈ 565 µM).
Consider `O=C(O)c1ccc2nc(NCCCCOc3cc(O)c4c(=O)cc(-c5ccccc5)oc4c3)sc2c1`, for which the IC50 in data set [1] came out at 12.1 µg/mL (≈ 24 µM); in data set [2], 43.3 µg/mL (≈ 86.3 µM); in data set [3], 8.42 µg/mL (≈ 16.8 µM); in data set [4] it was 6.742 µg/mL (≈ 13.4 µM); in data set [5], 21.66 µg/mL (≈ 43.1 µM). The compound also had a CC50 in data set [6] of 324 µg/mL (≈ 645 µM).
On to `CC(=O)c1ccc2nc(NCCCCOc3cc(O)c4c(=O)cc(-c5ccccc5)oc4c3)sc2c1`, for which the IC50 was 14.5 µg/mL (≈ 29 µM) in data set [1]; 34.3 µg/mL (≈ 68.4 µM) in data set [2]; 7.78 µg/mL (≈ 15.6 µM) in data set [3]; 7.026 µg/mL (≈ 14 µM) in data set [4]; 30.72 µg/mL (≈ 61.4 µM) in data set [5]. In addition, the half-maximal cytotoxic concentration (CC50) in data set [6] was 311 µg/mL (≈ 621 µM).
Consider `CCC(=O)c1ccc2nc(NCCCCOc3cc(O)c4c(=O)cc(-c5ccccc5)oc4c3)sc2c1`, for which the IC50 in data set [1] stood at 17.8 µg/mL (≈ 34.7 µM); in data set [2] it was 35.6 µg/mL (≈ 69.3 µM); in data set [3] it was 6.26 µg/mL (≈ 12.2 µM); in data set [4], 7.157 µg/mL (≈ 13.9 µM); in data set [5] it was 32.23 µg/mL (≈ 62.6 µM). This compound also came in with a CC50 in data set [6] of 296 µg/mL (≈ 574 µM).
In the case of `CCCC(=O)c1ccc2nc(NCCCCOc3cc(O)c4c(=O)cc(-c5ccccc5)oc4c3)sc2c1`, the IC50 is 17.8 µg/mL (≈ 33.6 µM) in data set [1]; 41.6 µg/mL (≈ 78.7 µM) in data set [2]; 7.17 µg/mL (≈ 13.6 µM) in data set [3]; 8.535 µg/mL (≈ 16.1 µM) in data set [4]; 38.98 µg/mL (≈ 73.7 µM) in data set [5]. Further, it took 278 µg/mL (≈ 525 µM) to reach half-maximal cytotoxicity in data set [6] (CC50).
In the case of `O=c1cc(-c2ccccc2)oc2cc(OCCCCNNc3nc4ccccc4s3)cc(O)c12`, the half-maximal inhibitory concentration (IC50) in data set [1] amounted to 14.6 µg/mL (≈ 30.9 µM); in data set [2] it was 51.7 µg/mL (≈ 109 µM); in data set [3], 4.64 µg/mL (≈ 9.79 µM); in data set [4], 8.734 µg/mL (≈ 18.4 µM); in data set [5], 24.34 µg/mL (≈ 51.4 µM). This compound gave a CC50 in data set [6] of 316 µg/mL (≈ 668 µM).
With `O=C1O[C@H]([C@@H](O)CO)C(O)=C1O` [ASCORBIC ACID], the IC50 in data set [4] stood at 5.0925 µg/mL (≈ 28.9 µM); in data set [5], 12.72 µg/mL (≈ 72.2 µM).
The compound `O=c1cc(-c2ccccc2)oc2cc(O)cc(O)c12` [CHRYSIN] gave an IC50 in data set [7] of 10.9 µg/mL (≈ 43 µM).

A word on the IC50: it is the concentration at which inhibition is half-maximal. What is called CC50 is the concentration that lowers cell viability or growth by half. A high value points to lower toxicity to the cells.
